NOD2 RIPK2 PPI = NOD2-RIPK2 protein interaction inhibition; hit rate 0.38% among 360,000; CHO BLA complementation NOD2-RIPK2, CCF4 ratio; inhibition, % at 4.98 µM; O43353; in the data active = inhibition above about 21%;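 note: 0% = vehicle only and 100% = reference blocker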
CHOP inhibitor = blocks CHOP induction under ER stress; inhibition, % at 10 µM; AID 2732; hit rate 3.8% among 220,000; CHO-K1 CHOP-promoter luciferase, tunicamycin-induced, 15-18 h;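 active = compounds that reduced the stress-induced luciferase reporter signal by more than about 70% of percent inhibition, limit read from the data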;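 note: 0% = tunicamycin plus vehicle and 100% = wells without tunicamycin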
TLR4-MyD88 BLA = blocks binding of human TLR4 to MyD88. HeLa CL3-4 TLR4/MyD88 BLA complementation, FRET ratio. inhibition, % at 8.4 µM. hit rate 0.18% among 200,000; in the data active = inhibition above about 25%;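 note: 0% = vehicle and 100% = reference inhibitor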
UPR XBP1 act = adaptive UPR (XBP1) activation; CHO-XBP1 luciferase reporter, IRE1-XBP1 UPR activation, luminescence; percent of tunicamycin response, DMSO as zero; activation, % at 20 µM; hit rate 0.33% among 330,000; AID 463104;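 active = versus positive control, 20 µM dose yields 30% or more activation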;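 note: 100% = tunicamycin at 10 µg/mL and 0% = DMSO only wells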
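Material: CHO-XBP1 cells stably carrying IRE1-XBP1-driven luciferase reporter | Medium: F12 with 10% serum | Compound dosing: 20 µM single concentration, DMSO 1% | Incubation: Overnight seeding at 37 °C, 6 h compound treatment at 37 °C | Detection: Steady-Glo luminescence read | Read-out basis: % activation of reporter signal versus tunicamycin and DMSO controls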
CHOP UPR activ = apoptotic UPR (CHOP) activation; activation, % at 10 µM; AID 449763; CHO-CHOP luciferase reporter, luminescence; percent of tunicamycin response over DMSO baseline; hit rate 0.34% among 330,000;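 active = at 10 µM dose, activation of 40% or more, normalized to positive control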;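 note: 100% = tunicamycin at 10 µg/mL and 0% = DMSO alone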
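Assay system: CHO-CHOP cells, stable luciferase reporter of PERK-eIF2a-CHOP signalling / Buffer or medium: F12 plus 10% serum / Compound dosing: one dose, 10 µM in 0.5% DMSO / Times: 6 h compound treatment, 37 °C / Technique: luciferase luminescence / Read-out: % reporter activation, DMSO baseline versus tunicamycin full activation / Benchmarks: tunicamycin and DMSO controls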
TLR9-MyD88 block = TLR9-MyD88 interaction inhibition | AID 504734 | CHO BLA complementation TLR9-MyD88, CCF4 FRET ratio | inhibition, % at 4.98 µM | Q9NR96+Q99836 | hit rate 0.21% among 340,000;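 active = inhibition above the mean over all tested compounds plus 3 SD, cut at about 21% in these data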;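 note: 0% = DMSO only wells and 100% = clavulanate BLA inhibitor control wells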
Target sequence (Q99836 whole entry, looked up): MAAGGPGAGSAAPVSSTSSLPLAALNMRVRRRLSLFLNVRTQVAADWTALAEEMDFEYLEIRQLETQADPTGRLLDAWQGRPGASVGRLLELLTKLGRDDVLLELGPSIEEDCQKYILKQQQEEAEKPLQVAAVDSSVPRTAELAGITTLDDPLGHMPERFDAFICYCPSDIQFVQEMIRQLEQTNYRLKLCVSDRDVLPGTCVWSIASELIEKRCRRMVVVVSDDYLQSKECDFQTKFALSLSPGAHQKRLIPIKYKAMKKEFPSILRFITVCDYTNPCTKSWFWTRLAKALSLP
Target sequence (Q9NR96 whole entry, looked up): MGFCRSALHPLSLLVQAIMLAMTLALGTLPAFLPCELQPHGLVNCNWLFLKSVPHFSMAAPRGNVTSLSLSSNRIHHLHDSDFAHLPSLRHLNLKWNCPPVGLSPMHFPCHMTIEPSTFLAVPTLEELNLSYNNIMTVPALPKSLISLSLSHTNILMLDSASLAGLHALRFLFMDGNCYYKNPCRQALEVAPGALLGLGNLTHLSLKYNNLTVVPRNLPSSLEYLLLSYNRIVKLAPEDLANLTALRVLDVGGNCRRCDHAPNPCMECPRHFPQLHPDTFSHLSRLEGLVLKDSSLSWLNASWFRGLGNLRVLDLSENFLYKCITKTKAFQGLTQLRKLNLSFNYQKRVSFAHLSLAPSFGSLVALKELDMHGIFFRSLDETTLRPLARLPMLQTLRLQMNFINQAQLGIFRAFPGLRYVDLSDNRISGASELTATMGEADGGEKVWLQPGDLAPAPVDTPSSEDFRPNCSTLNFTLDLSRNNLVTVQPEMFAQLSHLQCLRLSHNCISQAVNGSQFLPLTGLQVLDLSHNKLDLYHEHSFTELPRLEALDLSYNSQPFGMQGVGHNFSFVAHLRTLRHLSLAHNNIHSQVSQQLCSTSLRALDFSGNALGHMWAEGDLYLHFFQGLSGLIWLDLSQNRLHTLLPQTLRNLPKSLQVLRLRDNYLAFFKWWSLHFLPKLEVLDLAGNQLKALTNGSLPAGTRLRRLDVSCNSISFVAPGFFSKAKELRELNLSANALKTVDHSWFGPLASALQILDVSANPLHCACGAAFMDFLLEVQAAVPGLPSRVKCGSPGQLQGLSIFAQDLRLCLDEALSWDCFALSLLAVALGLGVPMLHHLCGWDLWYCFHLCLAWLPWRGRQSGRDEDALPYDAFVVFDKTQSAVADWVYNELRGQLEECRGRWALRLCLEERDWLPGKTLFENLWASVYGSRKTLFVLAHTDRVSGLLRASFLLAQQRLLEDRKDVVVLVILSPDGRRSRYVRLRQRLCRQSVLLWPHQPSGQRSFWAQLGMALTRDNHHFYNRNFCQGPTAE
* marks the source's active call; other numbers are inactive results; . = not tested or not shown. This excerpt belongs to a sample that is enriched for hits.

SMILES	NOD2 RIPK2 PPI	CHOP inhibitor	TLR4-MyD88 BLA	UPR XBP1 act	CHOP UPR activ	TLR9-MyD88 block
Cc1ccc(-c2noc(CSc3nnc(Cc4cccs4)n3-c3ccccc3)n2)cc1	-2.8	61.0	-8.2	-2.6	-0.4	-4.6
COC[C@@H]1CCCN1c1ccc2c(c1)O[C@@H](COCc1ccccc1)CN([C@H](C)c1ccccc1)S2(=O)=O	0.5	.	.	.	.	.
O=C(Nc1ccc(O)c2c(=O)cc(-c3ccccc3Cl)oc12)c1ccc(Cl)c(Cl)c1	-4.8	94.3*	.	16.3	7.9	-8.7
Cc1cccc(NC(=O)Cn2c(O)c(N=NC(=O)c3ccccc3O)c3ccccc32)c1	-2.3	82.9*	7.5	-0.5	5.3	-1.3
Cc1cccc(N2CCN(c3ccc(N4C(=O)CCCC4=O)cc3[N+](=O)[O-])CC2)c1C	-3.4	84.1*	-1.1	-2.1	-0.4	9.3
O=C(Nc1ccc(S(=O)(=O)N2CCOCC2)cc1)c1cccs1	-4.0	14.0	12.2	-1.6	1.7	0.0
CCCC1=C(C(=O)OCC)C(c2ccc(OC)c(C)c2OC)C(C#N)=C(N)O1 (stereo not given)	0.4	71.6*	-10.9	-4.5	-2.7	-1.0
CCCCCOC(=O)Nc1nnc(CCCCC)s1	0.7	95.1*	9.2	-1.7	3.4	1.3
COc1ccccc1N1CCN(CCCCOc2cccc3ccccc23)CC1	-8.2	83.7*	-1.6	-0.8	0.5	-4.5
COP(=O)(OC)OC(C(=O)c1ccccc1)c1ccc(Cl)cc1 (stereo not given)	-2.3	.	.	.	.	.
O=C(Cn1nnc(-c2ccc(Cl)cc2)n1)NCC1CCCCC1	-3.8	90.1*	4.3	1.4	0.9	-3.4
Cc1cc(Br)cn2c(Cc3ccccc3)c(-c3ccc(C#N)cc3)nc12	4.9	.	.	.	.	.
CC[C@H](NC(=O)/C=C/[C@H]1O[C@@H](n2cc(C)c(=O)[nH]c2=O)C[C@@H]1O)c1ccccc1	-4.0	.	.	.	.	.
CC(C)NC(=O)N(C)C[C@@H]1Oc2cc(C#Cc3ccccn3)ccc2S(=O)(=O)N([C@@H](C)CO)C[C@H]1C	-6.6	.	.	.	.	-6.9
N#Cc1c(N)nc2c(c1-c1ccc3c(c1)OCO3)CCCCCC2	-12.6	86.0*	9.4	2.0	4.5	-16.7
Brc1ccc(-c2ccc(C3Nc4cccc5cccc(c45)N3)o2)cc1	.	.	.	37.1*	6.0	.
COc1ccccc1N/C(N)=N/c1nc(CSc2nc3ccccc3s2)cc(=O)[nH]1	.	93.6*	2.1	2.0	6.5	.
Cn1ccnc1/C(=N\NC(=O)c1ccccc1)c1cccc([N+](=O)[O-])c1	-2.5	-2.4	-16.5	-2.5	-1.3	-9.4
CN(C)CCCN(C(=O)CCc1ccccc1)c1nc2c(F)cccc2s1	-9.2	7.1	-17.2	-0.6	1.1	-5.3
CC(=O)Nc1ccc(S(=O)(=O)NCc2ccc(C)cc2)cc1	2.8	75.5*	6.6	0.2	-0.8	8.0
CN(C)c1ccccc1-c1cc(NC=O)c2ncc(-c3cccc(C(F)(F)F)c3)n2c1	-5.5	.	.	.	.	.
COc1ccc(N2C(=O)c3ccccc3NC2(C)C)cc1	-8.7	-37.2	1.1	-5.0	1.6	14.5
NS(=O)(=O)c1ccc(CCNc2ncnc3sccc23)cc1	-2.9	.	3.7	-1.0	-2.0	-3.9
CCOC(=O)C1=C(C)N=C2c3ccccc3C(=O)C2C1c1ccc(Cl)cc1 (stereo not given)	-13.8	87.9*	-12.1	25.2	1.3	-6.7
COc1cc(OC)cc(-c2cc(N)n(S(=O)(=O)c3cccc4nsnc34)n2)c1	-1.2	9.9	.	0.2	0.3	-1.9
CCOC(=O)Cn1nnc(-c2ccc(OCC(C)C)cc2)n1	-9.7	70.5*	0.4	1.3	-0.3	-8.3
O=C(Nc1ccc2c(c1)OCO2)C1COc2ccccc2O1 (stereo not given)	5.3	-4.0	-9.8	4.4	4.0	4.6
COc1cccc2c1OC[C@@H](CO)[C@H]2N(C)C(=O)Nc1ccccc1	3.3	-12.4	12.6	-0.9	0.1	2.2
Cc1ccccc1OCC(O)Cn1c2ccccc2c2ccccc21 (stereo not given)	-7.1	90.3*	12.1	-2.4	1.9	1.4
Cn1c(=O)c2c(SCc3ccccn3)nc(CC(C)(C)C)nc2n(C)c1=O	3.7	73.7*	6.4	3.8	0.8	-4.4

Screening data: PubChem, several laboratories
